The record followed here is article PMC9924312 (Asian Pacific Journal of Cancer Prevention : APJCP, 2022).

The subject of one assay is neuroblastoma SH-SY5Y. Kind of assay: MTT antiproliferative assay, 72 h exposure. The assay is classed as cell-based, human. The essentials: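 SH-SY5Y cells were kept in 1:1 EMEM/F12 with 10% FBS at 37°C under 5% CO2. After trypsin/EDTA detachment and trypan-blue counting, cells were plated in 96-well format and allowed 24 h to attach. They were then incubated ±test compound for 72 h. IC50 was derived from a logarithmic trend line of the cytotoxicity plots.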
On the technique in general: Tetrazolium assays rely on reduction of a dye to a coloured formazan, in cell work by metabolically active cells.

Assay [1] has as its system dermal fibroblasts (BJ ATCC CRL-2522). Kind of assay: MTT antiproliferative assay on normal cells, 72 h exposure. The assay is classed as cell-based, human. Particulars: read-out: IC50 Fibroblast. In a few lines: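 Human BJ dermal fibroblasts were grown in DMEM at 37°C under humidified 5% CO2. Cells were detached with 0.25% trypsin/0.53 mM EDTA, counted by trypan blue, seeded in 96-well plates and left 24 h to attach, then exposed to test compound or no drug for 72 h. IC50 was taken from a logarithmic trend line.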

On to `CC(=O)O.CCN(CC)CC[n+]1ccc2c(C)c3[nH]c4ccc(O)cc4c3c(C)c2c1` [Compound 3], for which the “% SH-SY5Y 10µM (percentage inhibition)” value with neuroblastoma SH-SY5Y (10 µM, 72 h exposure) amounted to 74.22 ± 0.025%. The “% SH-SY5Y 50µM (percentage inhibition)” value in the assay with neuroblastoma SH-SY5Y (50 µM, 72 h exposure) stood at 78.23 ± 0.057%. The IC50 (usually the midpoint of a concentration-inhibition curve) in the assay with neuroblastoma SH-SY5Y (read-out: IC50 SH-SY5Y, MTT, 72 h) stood at 1060 ± 190 nM; in assay [1], 303 ± 1 nM.
